Tests used:
[1] = test system: p38 in wild-type (WT) hearts; assay: p38 dual phosphorylation during global myocardial ischemia, WT hearts; settings: WT mouse hearts, global ischemia 5, 10 and 15 mins; 10 μM
p38α [2] = assay: co-transfection of HEK293 cells with TAB1 and p38α, p38 phosphorylation; format: cell-based
[3] = test system: p38 in hearts expressing the p38α Thr106Met gatekeeper mutant (IRα); assay: p38 activity during global myocardial ischemia, IRα hearts; settings: IRα mouse hearts, global ischemia 5, 10 and 15 mins; 10 μM
[4] = test system: isolated perfused mouse hearts; assay: contractile function of isolated perfused mouse hearts
In short: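 Langendorff hearts from male C57BL/6 mice (pentobarbital 300mg/kg i.p., heparin 150 units) perfused at 80 mmHg with KHB (95% O2/5% CO2, 37°C). LV balloon EDP set 2-8 mmHg, paced 600 bpm. Inclusion required LVDP ≥60 mmHg and flow 1.5-3.5 ml/min. After 30 min baseline, coded TAT-TAB1 peptides at 15μM recirculated 15 min in 20 mL KHB. Preliminary runs used three concentrations (n=2). Two-way repeated-measures ANOVA, Bonferroni.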

IRp38α = IRp38α co-expressed with TAB1 in HEK293 cells; format: cell-based; settings: Fig. 1c
In short: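 HEK293 cells were co-transfected with TAB1 and either p38α (HA-tagged, WT) or the gatekeeper mutant IRp38α, then exposed to BIRB793. p38 and TAB1 phosphorylation were read by immunoblot: dual-phospho p38 (Thr180/Tyr182) 1:4,000, total p38 1:15,000, overnight at 4 °C, ECL detection. Quantitation is from three independent transfections as mean ± s.d., analysed by one-way ANOVA with Bonferroni.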

p38 [5] = assay: p38 dual phosphorylation in isolated perfused mouse hearts; settings: 15 mins exposure; immunoblot, Fig. 6g
p38 [6] = assay: p38 activation in adult rat ventricular myocytes; format: cell-based; settings: ARVMs; peptides fused to TAT; immunoblot, Fig. 6c
In short: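 Rat ventricular myocytes were washed in M199 with penicillin, streptomycin, 2mM L-carnitine, 5mM creatine and 5mM taurine, pelleted at 100 g for 2 min and plated on laminin at 37°C in 5% CO2. After 1 h, non-adherent cells were removed and TAT-TAB1(371-416) peptides (WT, A/B mutant, scrambled) added in fresh medium. Immunoblots used dual-phospho p38 (Thr180/Tyr182; 1:4,000) and total p38 (1:15,000) antibodies, with ECL detection. One-way ANOVA, Bonferroni.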

[7] = test system: isolated adult rat cardiac myocytes; assay: viability of adult rat ventricular myocytes; format: cell-based; settings: ARVMs, later time points; peptides fused to TAT
In short: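 Laminin-plated adult rat ventricular myocytes in supplemented M199 at 37°C in 5% CO2 were exposed to fluorescein (FAM)-labelled TAT-TAB1(371-416) peptides. They were imaged by confocal microscopy at later time points. Cell death was scored as a rounded cell appearance with homogeneous distribution of the fluorescein label.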

p38α [8] = settings: time resolved FRET, non phospho p38α; ref Zhang et al., 2005; cited from earlier work
p38α [9] = biological target: T1, p38α (Mus musculus, UniProt P47811); assay: ITC binding to p38α; settings: for association with p38α by ITC (in words): p38α alone, non phospho
[10] = biological target: [p38α:TAB1(1-438)]complex (Mus musculus, UniProt P47811); assay: ITC binding to [p38α:TAB1
p38α [11] = biological target: T1, p38α; assay: co-expression of p38α and TAB1 in E. coli, p38α phosphorylation; format: cell-based; settings: western blot; Fig. 1d, 5d; inhibitors 10 μM
In short: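 Mouse p38α and TAB1 (full-length, 1-438 or 1-418) were co-expressed in E. coli from dual vectors, with p38α in the first MCS and TAB1 in the second. Controls were empty vector and p38α alone.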

[12] = peptides fused to TAT, 15 μM, 15 min, recirculated, n=5 mouse hearts per group

In the case of `C[S+]([O-])c1ccc(-c2nc(-c3ccncc3)c(-c3ccc(F)cc3)[nH]2)cc1` (stereo not shown) [SB203580], the “sensitivity of p38 dual phosphorylation to inhibitor” value [1] is reported as “sensitive”, the “effect of inhibitor on TAB1-enhanced p38α dual phosphorylation” value (p38α [2]; WTp38α, HEK293 cells, Fig. 1b) is reported as “SB203580-sensitive” and the “p38 activity (phosphorylation of TAB1 and HSP27) with inhibitor” value [3] is reported as “p38 remained active”.

With `Cc1ccc(-n2nc(C(C)(C)C)cc2NC(=O)Nc2ccc(OCCN3CCOCC3)c3ccccc23)cc1` [BIRB796, reference compound] the “inhibition of p38α on effects of perfusion with TAB1(371-416) (WT)” value ([4]; LVDP and coronary flow, numbers per group WT=7 and WT+I=5, Fig. 6h) was “attenuates the effects of perfusion with TAB1(371-416)” and the “pattern of phosphorylation on inhibitor exposure, IRp38α coexpressed with TAB1” value (IRp38α) was “altered”.

In the case of “GYGRKKRRQRRRGEMSQPTPTPAPGGRVYPVSVPYSSAQSTSKTSVTLSLVMPSQGQMV [TAT-TAB1(371-416)]”, the coronary flow ([4]; 15 μM, 15 min, recirculated, n=5 mouse hearts per group) is reported as “reduction in coronary flow”, the developed pressure [4, 12] is reported as “marked reduction in developed pressure” and the end-diastolic pressure [4, 12] is reported as “elevation in the end-diastolic pressure”. For the same molecule, the “p38 dual phosphorylation in perfused hearts” value (p38 [5]) was “p38 dual phosphorylation”, the p38 activation (p38 [6]) was “caused p38 activation” and the cell death [7] was “cell death”.

In the case of `Nc1ncnc2c1ncn2[C@@H]1O[C@H](COP(=O)(O)OP(=O)(O)OP(=O)(O)O)[C@@H](O)[C@H]1O` [ATP], the Kd (p38α [8]) is listed as 13 ± 5.5 mM.

With `Nc1ncnc2c1ncn2[C@@H]1O[C@H](CO[P@](=O)(O)O[P@](=O)(O)O[P@@](=O)(O)S)[C@@H](O)[C@H]1O` [ATPγS] the “association with p38α by ITC (in words)” value (p38α [9]) was “no measurable association by ITC”, the Kd [10] was 0.0053 mM and the “affinity for p38α in the presence of TAB1(1-438) (in words)” value ([10]; ITC, 1:1 stoichiometry) was “low μM affinity”.

With “TAB1: TGF-β-activated protein kinase 1 (TAK1) binding protein 1, scaffold protein (EMSQPTPTPAPGGRVYPVSVPYSSAQSTSKTSVTLSLVMPSQGQMV)” the “p38α dual phosphorylation on co-expression in HEK293 cells” value (p38α [2]; western blot, three independent transfections) was “enhanced p38α dual phosphorylation” and the “p38α phosphorylation on co-expression in E. coli” value (p38α [11]) was “enhanced”.

With “TAB1(371-416A/B) (EMSQPTPTPAPGGRVYPVSAPASSAQSTSKTSVTLSLGAPSQGQMV)” the “association with p38α by ITC (in words)” value (p38α [9]) was “no binding was detected” and the p38 activation (p38 [6]) was “but not TAB1(371-416A-B) caused p38 activation”.

For “GYGRKKRRQRRRGEMSQPTPTPAPGGRVYPVSAPASSAQSTSKTSVTLSLGAPSQGQMV [TAT-TAB1(371-416A/B)]”, the “maximum concentration that did not cause discernible contractile dysfunction” value ([4]; isolated mouse heart, preliminary experiments) was 15 µM.

B1: TAB1(1-438): recombinant mouse TAB1(1-438), N-terminal HexaHistidine tag and TEV site (protein)
chain: MAAQRRSLLQSEQQPSWTDDLPLCHLSGVGSASNRSYSADGKGTESHPPEDNWLKFRSENNCFLYGVFNGYDGNRVTNFVAQRLSAELLLGQLNTEHTEADVRRVLLQAFDVVERSFLESIDDALAEKASLQSQLPEGVPQHQLPPQYQKILERLKALEREISGGAMAVVAVLLNSKLYVANVGTNRALLCKSTVDGLQVTQLNMDHTTENEDELFRLSQLGLDAGKIKQMGVICGQESTRRIGDYKVKYGYTDIDLLSAAKSKPIIAEPEIHGAQPLDGVTGFLVLMSEGLYKALEAAHGPGQANQEIAAMIDTEFAKQTSLDAVAQAVVDRVKRIHSDTFASGGERAKFCPRHEDMTLLVRNFGYPLGEMSQPTPTPAPGGRVYPVSVPYSSAQSTSKTSVTLSLVMPSQGQMVNGSHSASTLDEATPTLTNQSPT
With B1 the “−TΔS” value (p38α [9]; 25°C, ΔG = ΔH-TΔS) was 5.1 kcal/mol and the “association with p38α by ITC (in words)” value (p38α [9]) was “binding affinity in the low micromolar range”.

Source: paper PMC3822283 (Nature structural & molecular biology, 2013)
